Converted amounts (≈) assume the structure as drawn.
Key:
Staphylococcus aureus [1] = assay: Antibacterial activity against Staphylococcus aureus ATCC 29213 assessed as change in MIC by agar odilution method after serial passages in presence of antibiotic relative to control; type: functional, ATCC29213
Procedure, shortened: (§1)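 Serial passage under drug. Inoculum was ~1 × 10^6 CFU/ml from overnight MHA growth, in 1 ml MHB at 35°C for 24 h. Drug ranged from 4 log2 steps above to 3 log2 steps below the MIC. […] MIC change is given as log2 steps.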

[2] = tested on: Staphylococcus epidermidis; assay: Antibacterial activity against methicillin-resistant, Linezolid non-susceptible coagulase-negative Staphylococcus epidermidis 345 by agar dilution method; type: functional
[3] = tested on: Staphylococcus epidermidis; assay: Antibacterial activity against methicillin-resistant coagulase-negative Staphylococcus epidermidis 074 by broth macrodilution method; type: functional
[4] = tested on: coagulase-negative staphylococci; assay: Antibacterial activity against Tmp-susceptible coagulase-negative staphylococci by agar dilution method
[5] = tested on: Staphylococcus epidermidis; assay: Antibacterial activity against methicillin-resistant coagulase-negative Staphylococcus epidermidis 345 by broth macrodilution method; type: functional
Staphylococcus aureus [6] = assay: Antibacterial activity against methicillin-susceptible Staphylococcus aureus ATCC 29213 by broth macrodilution method; type: functional; details: ATCC29213
Staphylococcus aureus [7] = assay: Antibacterial activity against methicillin-resistant Staphylococcus aureus 507 by broth macrodilution method; type: functional
Staphylococcus aureus [8] = assay: Antibacterial activity against Tmp-susceptible Staphylococcus aureus by agar dilution method; type: functional
Procedure, shortened: (§2)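 MICs by agar dilution on Mueller-Hinton agar following CLSI guidelines. S. aureus ATCC 29213 and E. faecalis ATCC 29212 were run as quality controls with each set, and test-strain MICs were kept only if control MICs fell within acceptable ranges.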

[9] = tested on: coagulase-negative staphylococci; assay: Antibacterial activity against methicillin-resistant coagulase-negative staphylococci by agar dilution method
Staphylococcus aureus [10] = assay: Antibacterial activity against methicillin-resistant Staphylococcus aureus ATCC 43300 by broth macrodilution method; type: functional; details: ATCC43300
[11] = tested on: Staphylococcus epidermidis; assay: Antibacterial activity against methicillin-resistant coagulase-negative Staphylococcus epidermidis 197 by broth macrodilution method; type: functional
[12] = tested on: coagulase-negative staphylococci; assay: Antibacterial activity against methicillin-susceptible coagulase-negative staphylococci by agar dilution method
[13] = tested on: Staphylococcus epidermidis; assay: Antibacterial activity against coagulase-negative Staphylococcus epidermidis 345 by agar dilution method; type: functional; procedure, shortened: as §2
[14] = tested on: Staphylococcus epidermidis; assay: Antibacterial activity against coagulase-negative Staphylococcus epidermidis 345 after 10 passages in MBH without antibiotic by agar dilution method; type: functional
Procedure, shortened: (§3)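 After drug-selective serial passage, selected clones were passaged 10 times in antibiotic-free MHB. MICs were then redetermined, and the change is expressed as log2 dilution steps.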

Staphylococcus aureus [15] = assay: Antibacterial activity against methicillin-resistant Staphylococcus aureus by agar dilution method; type: functional
Procedure, shortened: (§4)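 Agar dilution on Mueller-Hinton agar per CLSI guidelines. S. aureus ATCC 29213 and E. faecalis ATCC 29212 were run with each set, and test MICs were accepted only when the control strains fell within acceptable ranges.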

Staphylococcus aureus [16] = assay: Antibacterial activity against methicillin-susceptible Staphylococcus aureus by agar dilution method; type: functional; procedure, shortened: as §4
Staphylococcus aureus [17] = assay: Antibacterial activity against vancomycin-resistant Staphylococcus aureus VRS1 by broth macrodilution method; type: functional
Procedure, shortened: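 Michigan VRSA strain, one of 12 staphylococci later used in time-kill studies. MIC was determined by broth macrodilution and reported in μg/ml.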

[18] = tested on: coagulase-negative staphylococci; assay: Antibacterial activity against Tmp-resistant coagulase-negative staphylococci by agar dilution method
[19] = tested on: Staphylococcus epidermidis; assay: Antibacterial activity against methicillin-resistant coagulase-negative Staphylococcus epidermidis 225 by broth macrodilution method; type: functional
[20] = tested on: Staphylococcus epidermidis; assay: Antibacterial activity against coagulase-negative Staphylococcus epidermidis 057 assessed as change in MIC by agar dilution method after serial passages in presence of antibiotic relative to control; type: functional; procedure, shortened: as §1
[21] = tested on: Staphylococcus epidermidis; assay: Antibacterial activity against coagulase-negative Staphylococcus epidermidis 197 assessed as change in MIC by agar dilution method after serial passages in presence of antibiotic relative to control; type: functional; procedure, shortened: as §1
[22] = tested on: Staphylococcus epidermidis; assay: Antibacterial activity against methicillin-susceptible coagulase-negative Staphylococcus epidermidis 051 by broth macrodilution method; type: functional
[23] = tested on: Staphylococcus epidermidis; assay: Antibacterial activity against coagulase-negative Staphylococcus epidermidis 225 after 10 passages in MBH without antibiotic by agar dilution method; type: functional; procedure, shortened: as §3
Staphylococcus aureus [24] = assay: Antibacterial activity against methicillin-resistant and vancomycin-resistant Staphylococcus aureus VRS1 by agar dilution method; type: functional; procedure, shortened: as §4
[25] = tested on: Staphylococcus epidermidis; assay: Antibacterial activity against coagulase-negative Staphylococcus epidermidis 051 assessed as change in MIC by agar dilution method after serial passages in presence of antibiotic relative to control; type: functional; procedure, shortened: as §1
Staphylococcus aureus [26] = assay: Antibacterial activity against vancomycin-resistant Staphylococcus aureus VRS1 assessed as change in MIC by agar dilution method after serial passages in presence of antibiotic relative to control; type: functional
Procedure, shortened: (§5)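 Daily serial passage for up to 50 days at 35°C for 24 h in 1 ml MHB. […] Each transfer used 10 µl from the tube nearest the MIC (1–2 dilutions below) with the same turbidity as the drug-free control. […] MICs were measured by agar dilution, with changes given as log2 steps.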

Staphylococcus aureus [27] = assay: Antibacterial activity against methicillin-susceptible, vancomycin-intermediate Staphylococcus aureus 505 by broth macrodilution method; type: functional
[28] = tested on: Staphylococcus epidermidis; assay: Antibacterial activity against coagulase-negative Staphylococcus epidermidis 345 assessed as change in MIC by agar dilution method after serial passages in presence of antibiotic relative to control; type: functional; procedure, shortened: as §1
Staphylococcus aureus [29] = assay: Antibacterial activity against Staphylococcus aureus 145
[30] = tested on: Staphylococcus epidermidis; assay: Antibacterial activity against coagulase-negative Staphylococcus epidermidis 051 assessed as change in MIC by agar dilution method after serial passages in the absence of antibiotic relative to control; type: functional; procedure, shortened: as §3
[31] = tested on: Staphylococcus epidermidis; assay: Antibacterial activity against coagulase-negative Staphylococcus epidermidis 345 assessed as change in MIC by agar dilution method after serial passages in the absence of antibiotic relative to control; type: functional; procedure, shortened: as §3
Staphylococcus aureus [32] = assay: Antibacterial activity against methicillin-susceptible Staphylococcus aureus ATCC 29213 after 50 passages by agar dilution method; type: functional; details: ATCC29213; procedure, shortened: as §5
Staphylococcus aureus [33] = assay: Antibacterial activity against Staphylococcus aureus 145 assessed as change in MIC by agar dilution method after serial passages in the absence of antibiotic relative to control; type: functional; procedure, shortened: as §3
Staphylococcus aureus [34] = assay: Antibacterial activity against Staphylococcus aureus ATCC 43300 assessed as change in MIC by agar dilution method after serial passages in presence of antibiotic relative to control; type: functional; procedure, shortened: as §1
[35] = tested on: Staphylococcus epidermidis; assay: Antibacterial activity against methicillin-susceptible coagulase-negative Staphylococcus epidermidis 057 by broth macrodilution method; type: functional
[36] = tested on: Staphylococcus epidermidis; assay: Antibacterial activity against coagulase-negative Staphylococcus epidermidis 051 by agar dilution method; type: functional; procedure, shortened: as §2
Staphylococcus aureus [37] = assay: Antibacterial activity against methicillin-susceptible Staphylococcus aureus 505 by broth macrodilution method; type: functional
Staphylococcus aureus [38] = assay: Antibacterial activity against Staphylococcus aureus 505 assessed as change in MIC by agar dilution method after serial passages in presence of antibiotic relative to control; type: functional; procedure, shortened: as §1
Staphylococcus aureus [39] = assay: Antibacterial activity against Staphylococcus aureus 145 assessed as change in MIC by agar dilution method after serial passages in presence of antibiotic relative to control; type: functional; procedure, shortened: as §1

## COc1cc(Cc2cnc(N)nc2N)cc(/C=C/C(=O)N2N=Cc3ccccc3C2c2cnc(N3CCOCC3)nc2)c1OC (stereo not given)
Staphylococcus aureus [1]
  fold change (FC): 4
[2]
  MIC: 0.06 µg/mL (≈ 0.0987 µM)
[3]
  MIC: 0.25 µg/mL (≈ 0.411 µM)
[4]
  MIC50: 0.03 µg/mL (≈ 0.0494 µM)
  MIC90: 0.06 µg/mL (≈ 0.0987 µM)
[5]
  MIC: 0.125 µg/mL (≈ 0.206 µM)
Staphylococcus aureus [6]
  MIC: 0.06 µg/mL (≈ 0.0987 µM)
Staphylococcus aureus [7]
  MIC: 0.25 µg/mL (≈ 0.411 µM)
Staphylococcus aureus [8]
  MIC50: 0.03 µg/mL (≈ 0.0494 µM)
  MIC90: 0.06 µg/mL (≈ 0.0987 µM)
[9]
  MIC50: 0.06 µg/mL (≈ 0.0987 µM)
  MIC90: 0.5 µg/mL (≈ 0.823 µM)
Staphylococcus aureus [10]
  MIC: 0.03 µg/mL (≈ 0.0494 µM)
[11]
  MIC: 0.06 µg/mL (≈ 0.0987 µM)
[12]
  MIC90: 0.06 µg/mL (≈ 0.0987 µM)
[13]
  MIC: 0.06 µg/mL (≈ 0.0987 µM)
[14]
  MIC: 2 µg/mL (≈ 3.29 µM)
Staphylococcus aureus [15]
  MIC50: 0.03 µg/mL (≈ 0.0494 µM)
  MIC90: 0.25 µg/mL (≈ 0.411 µM)
Staphylococcus aureus [16]
  MIC50: 0.03 µg/mL (≈ 0.0494 µM)
  MIC90: 0.25 µg/mL (≈ 0.411 µM)
Staphylococcus aureus [17]
  MIC: 1 µg/mL (≈ 1.65 µM)
[18]
  MIC50: 0.125 µg/mL (≈ 0.206 µM)
  MIC90: 1 µg/mL (≈ 1.65 µM)
[19]
  MIC: 0.25 µg/mL (≈ 0.411 µM)
[20]
  fold change (FC): 5
[21]
  fold change (FC): 4
[22]
  MIC: 0.25 µg/mL (≈ 0.411 µM)
[23]
  MIC: 2 µg/mL (≈ 3.29 µM)
Staphylococcus aureus [24]
  MIC: 1 µg/mL (≈ 1.65 µM)
[25]
  fold change (FC): 7
Staphylococcus aureus [26]
  fold change (FC): 8
Staphylococcus aureus [27]
  MIC: 0.03 µg/mL (≈ 0.0494 µM)
[28]
  fold change (FC): 6
Staphylococcus aureus [29]
  MIC: 0.25 µg/mL (≈ 0.411 µM)
[30]
  fold change (FC): -6
[31]
  fold change (FC): -1
Staphylococcus aureus [32]
  MIC: 1 µg/mL (≈ 1.65 µM)
Staphylococcus aureus [33]
  fold change (FC): 0
Staphylococcus aureus [34]
  fold change (FC): 5
[35]
  MIC: 4 µg/mL (≈ 6.58 µM)
[36]
  MIC: 0.5 µg/mL (≈ 0.823 µM)
Staphylococcus aureus [37]
  MIC: 0.03 µg/mL (≈ 0.0494 µM)
Staphylococcus aureus [38]
  fold change (FC): 6
Staphylococcus aureus [39]
  fold change (FC): 9
